Consider 16 compounds from ChEMBL document CHEMBL6127097, “Structure-Guided Discovery of cis-Hexahydro-pyrido-oxazinones as Reversible, Drug-like Monoacylglycerol Lipase Inhibitors” (J Med Chem, 2024).

As a reminder, the logD is lipophilicity at a set pH, counting ionised and neutral species. Lower therefore signals lower lipophilicity. Usually solubility stands for the dissolved amount per volume that the medium holds. The Cmax is the peak of the concentration-time curve. The Tmax is the time at which the peak concentration occurs. What is called AUC(0-t) is the area under the concentration-time curve up to a stated or last time point. Broadly, the half-life is the time in which the quantity being followed falls by half. As a reminder, the clearance is a measure of how efficiently the substance is removed, as volume per time. Lower therefore signals inefficient removal. By Kp is commonly meant tissue or fluid exposure divided by exposure in the circulation. What is called fraction unbound is free concentration divided by total concentration.

Each structure is given as a SMILES string. In brackets after ≈: the same amount, converted by molar mass.

Series [1] is described as follows: Octanol-water partition coefficient, logD of the compound at pH 7.4 incubated for 1.5 hrs by shake flask based LC-UV/MS analysis. In kind it is physicochemical. The conditions noted are these: pH 7.4. The method in brief:
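CAMDIS shake-flask variant. 10 mM DMSO stock is diluted into 25 mM phosphate pH 7.4 over a 1-octanol-impregnated PVDF membrane and shaken 1.5 h at 21 °C, at two octanol/buffer ratios, in triplicate. Remaining aqueous concentration is read by LC/MS; logD comes from the difference with and without octanol.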

Series [2] is described as follows: Aqueous solubility of compound in phosphate buffer at pH 6.5 by HPLC or MS/MS analysis. The class given is physicochemical. The following applies: phosphate buffer, read-out: solubility. The method in brief: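 Lyophilization solubility assay (LYSA) starting from a 10 mM DMSO stock. DMSO was removed by centrifugal vacuum evaporation, then 0.05 M phosphate buffer pH 6.5 was added and samples sonicated. Filtrates were analysed by MS/MS and/or HPLC against a 4- to 7-point calibration curve.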

Series [3] has as its target T1, Monoglyceride lipase (Homo sapiens, UniProt Q99685).
T1 sequence (Q99685 whole entry): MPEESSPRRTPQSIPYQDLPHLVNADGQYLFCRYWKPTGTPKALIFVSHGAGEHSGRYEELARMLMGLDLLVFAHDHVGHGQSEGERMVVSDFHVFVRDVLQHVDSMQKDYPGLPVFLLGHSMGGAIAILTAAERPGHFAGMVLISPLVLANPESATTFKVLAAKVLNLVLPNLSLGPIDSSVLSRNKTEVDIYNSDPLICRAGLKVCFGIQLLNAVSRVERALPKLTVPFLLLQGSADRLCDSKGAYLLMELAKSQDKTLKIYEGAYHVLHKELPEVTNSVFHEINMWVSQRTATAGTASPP
The experiment in a line: Inhibition of human MAGL using native substrate by Rapidfire MS assay.

Series [4] in a line: Cmax in C57BL/6 mouse at 24 mg/kg, ip measured upto 7 hrs by LC-MS/MS analysis. The conditions noted are these: in vivo.
Series [5] can be described thus: Tmax in C57BL/6 mouse at 24 mg/kg, ip measured upto 7 hrs by LC-MS/MS analysis. The following applies: in vivo.
The nature of series [6]: Cmax in C57BL/6 mouse at 5.1 mg/kg, po measured upto 7 hrs by LC-MS/MS analysis. The conditions noted are these: in vivo.
Series [7] is described as follows: Tmax in C57BL/6 mouse at 5.1 mg/kg, po measured upto 7 hrs by LC-MS/MS analysis. The following applies: in vivo.
Series [8] can be described thus: AUClast in C57BL/6 mouse at 24 mg/kg, ip measured upto 7 hrs by LC-MS/MS analysis. The following applies: in vivo.
Series [9] can be described thus: AUClast in C57BL/6 mouse at 5.1 mg/kg, po measured upto 7 hrs by LC-MS/MS analysis. The conditions noted are these: in vivo.
A short description of series [10]: Half-life in C57BL/6 mouse at 24 mg/kg, ip measured upto 7 hrs by LC-MS/MS analysis. The conditions noted are these: in vivo.
Series [11] in a line: Clearance in C57BL/6 mouse at 1.3 mg/kg, iv measured upto 7 hrs by LC-MS/MS analysis. The conditions noted are these: in vivo.
A short description of series [12]: Half-life in C57BL/6 mouse at 1.3 mg/kg, iv measured upto 7 hrs by LC-MS/MS analysis. The following applies: in vivo.
Series [13] can be described thus: Oral bioavailability in C57BL/6 mouse at 5.1 mg/kg measured upto 7 hrs by LC-MS/MS analysis. The following applies: in vivo.
Series [14] in a line: Volume of distribution at steady state in C57BL/6 mouse at 1.3 mg/kg, iv measured upto 7 hrs by LC-MS/MS analysis. The conditions noted are these: in vivo, read-out: Vdss.
Series [15] in a line: Ratio of drug concentration in C57BL/6 mouse CSF to plasma at 24 mg/kg, ip measured upto 7 hrs by LC-MS/MS analysis.
A short description of series [16]: Ratio of drug concentration in C57BL/6 mouse brain to plasma at 24 mg/kg, ip measured upto 7 hrs by LC-MS/MS analysis.
Series [17] is described as follows: Unbound brain to plasma partition coefficient of compound in C57BL/6 mouse at 24 mg/kg, ip measured upto 7 hrs by LC-MS/MS analysis. The following applies: read-out: K(p,uu,brain).
Series [18] is described as follows: Free fraction in human plasma incubated for 5 hrs by equilibrium dialysis based LC-MS/MS analysis. The class given is ADME, cell-free. The method in brief: (§1)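 Equilibrium dialysis across a 12–14 kDa cutoff membrane in a Teflon 96-well device. Pooled frozen plasma is adjusted to pH 7.4 and spiked at 1000 nM initial total, against Soerensen buffer pH 7.4. Incubation is 5 h at 37 °C, 5% CO2, with diazepam control in each well. %fu = 100 × buffer/matrix concentration after dialysis; recovery accepted at 80–120%.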
For orientation: In equilibrium dialysis only unbound substance equilibrates across the membrane.

Series [19] can be described thus: Plasma protein binding in human assessed as fraction unbound by equilibrium dialysis based LC-MS/MS method. In kind it is ADME, cell-free. The gist of the method:
as §1

In turn, `O=C1COc2ccc(C(=O)N3CCC(c4c[nH]c5ccccc45)CC3)cc2N1` returned a logD at 1.5 h in series [1] of 2.9. For the same compound, the solubility in [2] amounted to 37 µg/mL (≈ 98.6 µM). The IC50 in [3] (read-out: IC50) turned out to be 37 nM.
Take `O=C1COc2ccc(C(=O)N3CCC(Cc4cccc(F)c4)CC3)cc2N1`: the logD at 1.5 h in series [1] came out at 3.6. Moreover, in series [2], the solubility was 36 µg/mL (≈ 97.7 µM). In addition, the values for the IC50 in [3] (read-out: IC50) and in [3] (read-out: pIC50 (converted)) were 51 nM and 49 nM, respectively.
`O=C1COc2ccc(C(=O)N3CCC(C(c4ccccc4)c4ccccc4)CC3)cc2N1`: the logD at 1.5 h in series [1] was found to be 3.8. Further, the solubility in series [2] is < 0.1 µg/mL. Besides, the IC50 was 1 nM in series [3] (read-out: IC50) and 0.437 nM in [3] (read-out: pIC50 (converted)).
In series [1], `O=C1C[C@H]2CCN(C(=O)N3CCC(Cc4ccc(C(F)(F)F)cc4)CC3)C[C@H]2N1` registered a logD at 1.5 h of 3.2. In series [2], the solubility stood at 377 µg/mL (≈ 921 µM). In addition, in series [3] (read-out: IC50), the IC50 came to 569 nM.
Turning to `O=C(c1ccc2cn[nH]c2c1)N1CCC(Cc2ccc(C(F)(F)F)cc2)CC1`, the logD at 1.5 h in [1] turned out to be 3.8. Also, the solubility in [2] was found to be 2.9 µg/mL (≈ 7.49 µM). Besides, the results for the IC50 in series [3] (read-out: IC50) and in series [3] (read-out: pIC50 (converted)) were 965 nM and 912 nM, respectively.
In turn, `O=C1CO[C@H]2CCN(C(=O)N3CCC(Cc4ccc(C(F)(F)F)cc4)CC3)C[C@H]2N1` (racemic) returned a logD at 1.5 h in series [1] of 3.2. Also, the solubility in series [2] was 225 µg/mL (≈ 529 µM). Further, the IC50 in series [3] (read-out: IC50) was 65 nM. Further, the figures for the Cmax in series [4] and in [6] were 12200 ng/mL and 896 ng/mL, respectively. Besides, the Tmax is 1.5 h in series [5] and 2.7 h in series [7]. In addition, the results for the AUC(0-t) at 7 h in series [8] and in series [9] were 62100 ng·h/mL and 4560 ng·h/mL, respectively. Also, the half-life in series [10] is 2.9 h; in series [12], 1.5 h. This compound gave a clearance in series [11] of 23 mL/min/kg. Besides, in series [13], the bioavailability was 127%. The Vd in [14] was found to be 3 L/kg. The Kp at 7 h in series [15] came out at 0.016; in series [16], 1.7. Also, the Kp uu at 7 h in series [17] is 0.35.
`O=C1COc2ccc(C(=O)N3CCC(c4c[nH]c5ccc(Cl)cc45)CC3)cc2N1`: the logD at 1.5 h in series [1] stood at 3.6. Moreover, in [2], the solubility turned out to be 2 µg/mL (≈ 4.88 µM). In series [3] (read-out: IC50), the IC50 was 3 nM.
In [1], `O=C1COc2ccc(C(=O)N3CCC(Cc4ccc(C(F)(F)F)cc4)CC3)cc2N1` yielded a logD at 1.5 h of 3.8. The solubility in series [2] was 4.1 µg/mL (≈ 9.8 µM). Also, the fraction unbound at 5 h in [18] worked out at 0.005. In addition, the fraction unbound in [19] turned out to be 0.005. The values for the IC50 in series [3] (read-out: IC50) and in series [3] (read-out: pIC50 (converted)) were 32 nM and 28.8 nM, respectively.
As for `O=C1COc2ccc(C(=O)N3CCC(Cc4ccccc4)CC3)cc2N1`, the logD at 1.5 h in series [1] was 3.2. Moreover, the solubility in series [2] was 1.1 µg/mL (≈ 3.14 µM). For the same compound, the IC50 in series [3] (read-out: IC50) worked out at 75 nM.
Consider `O=C1COc2ccc(C(=O)N3CCC(Cc4cccc(C(F)(F)F)c4)CC3)cc2N1`, for which the logD at 1.5 h in series [1] was 3.9. In series [2], the solubility turned out to be 15 µg/mL (≈ 35.8 µM). Also, the IC50 in series [3] (read-out: IC50) was 46 nM; in series [3] (read-out: pIC50 (converted)) it was 44.7 nM.
Turning to `O=C1COc2ccc(C(=O)N3CCC(c4c[nH]c5cc(Cl)ccc45)CC3)cc2N1`, the logD at 1.5 h in series [1] is 3.8. In series [2], the solubility is 0.3 µg/mL (≈ 0.732 µM). The IC50 in series [3] (read-out: IC50) came out at 21 nM.
On to `O=C1CO[C@H]2CCN(C(=O)N3CCC(Cc4ccc(C(F)(F)F)cc4)CC3)C[C@@H]2N1` (racemic), for which the logD at 1.5 h in series [1] was 3.2. The solubility in series [2] was determined as 78 µg/mL (≈ 183 µM). For the same compound, the IC50 in series [3] (read-out: IC50) was 370 nM; in series [3] (read-out: pIC50 (converted)) it was 347 nM.
In series [1], `O=C1COc2ccc(C(=O)N3CCC(Cc4ccc(F)cc4)CC3)cc2N1` came in with a logD at 1.5 h of 3.3. The solubility in series [2] amounted to 0.8 µg/mL (≈ 2.17 µM). Moreover, the IC50 in series [3] (read-out: IC50) is 62 nM; in [3] (read-out: pIC50 (converted)), 57.5 nM.
`O=C1COc2ccc(C(=O)N3CCC(C(c4ccc(F)cc4)c4ccc(F)cc4)CC3)cc2N1` came in with a logD at 1.5 h in [1] of 3.8. The solubility in [2] is < 0.1 µg/mL. In addition, the IC50 in [3] (read-out: IC50) amounted to 1 nM.
In series [1], `O=C1CSc2ccc(C(=O)N3CCC(Cc4ccc(C(F)(F)F)cc4)CC3)cc2N1` yielded a logD at 1.5 h of 3.7. In series [2], the solubility was found to be 6.9 µg/mL (≈ 15.9 µM). Besides, the values for the IC50 in series [3] (read-out: IC50) and in series [3] (read-out: pIC50 (converted)) were 2500 nM and 2400 nM, respectively.
`O=C1CO[C@@H]2CCN(C(=O)N3CCC(Cc4ccc(C(F)(F)F)cc4)CC3)C[C@@H]2N1` returned a logD at 1.5 h in series [1] of 3.3. Also, in series [2], the solubility was 114 µg/mL (≈ 268 µM). The IC50 in series [3] (read-out: IC50) was 2200 nM.
